Laboratory results published in ChEMBL document CHEMBL1153809, “7,7-Dimethylaporphine alkaloids from the stem of Guatteriopsis friesiana” (2009).
Converted amounts (≈) assume the structure as drawn.

Legend:
Type in all cases: functional
Pseudomonas aeruginosa = assay: Antimicrobial activity against Pseudomonas aeruginosa ATCC 13388 after 48 hrs by TTC staining method; details: ATCC 13388, 48 h
Method in brief: (§1)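 Bacteria grown overnight at 36 °C on nutrient agar. Cells suspended in 0.85% NaCl to McFarland 0.5 (checked at 580 nm), then diluted to 10^4 CFU/mL. Broth microdilution in Mueller-Hinton broth, in duplicate. Samples tested at 1.0-0.016 mg/mL; chloramphenicol and nystatin references at 0.25-0.002 mg/mL. Incubated 36 °C for 48 h, then 0.5% TTC added. MIC is the lowest concentration inhibiting visible growth by TTC staining.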

Staphylococcus aureus = assay: Antimicrobial activity against Staphylococcus aureus ATCC 6538 after 48 hrs by TTC staining method; details: ATCC 6538, 48 h; method in brief: as §1
Micrococcus luteus = assay: Antimicrobial activity against Micrococcus luteus ATCC 4968 after 48 hrs by TTC staining method; details: ATCC 4968, 48 h; method in brief: as §1
Candida albicans = assay: Antimicrobial activity against Candida albicans ATCC 10231 after 48 hrs by TTC staining method
Method in brief: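 Yeast grown on Sabouraud dextrose agar. Cells suspended in 0.85% NaCl to McFarland 0.5 (checked at 580 nm), then diluted to 10^4 CFU/mL. Mueller-Hinton broth microdilution, in duplicate. Samples tested at 1.0-0.016 mg/mL; chloramphenicol and nystatin references at 0.25-0.002 mg/mL. Incubated 48 h at 36 °C, then 0.5% TTC added. MIC is the lowest concentration preventing visible growth by TTC stain.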

Escherichia coli = assay: Antimicrobial activity against Escherichia coli ATCC 11775 after 48 hrs by TTC staining method; details: ATCC 11775, 48 h; method in brief: as §1
Enterococcus faecium = assay: Antimicrobial activity against Enterococcus faecium CCT 5079 after 48 hrs by TTC staining method; details: CCT 5079, 48 h; method in brief: as §1
Enterococcus hirae = assay: Antimicrobial activity against Enterococcus hirae ATCC 10541 after 48 hrs by TTC staining method; details: ATCC 10541, 48 h; method in brief: as §1
Prescottella equi = assay: Antimicrobial activity against Rhodococcus equi ATCC 6939 after 48 hrs by TTC staining method; details: Rhodococcus (subgen. Prescottella) equi, ATCC 6939, 48 h; method in brief: as §1
Salmonella enterica = assay: Antimicrobial activity against Salmonella choleraesuis ATCC 10708 after 48 hrs by TTC staining method; details: ATCC 10708, 48 h; method in brief: as §1
Bacillus subtilis = assay: Antimicrobial activity against Bacillus subtilis ATCC 5061 after 48 hrs by TTC staining method; details: ATCC 5061, 48 h; method in brief: as §1
[1] = tested on: Staphylococcus epidermidis; assay: Antimicrobial activity against Staphylococcus epidermidis ATCC 12228 after 48 hrs by TTC staining method; details: ATCC 12228, 48 h; method in brief: as §1

O=C1c2ccccc2-c2c3c(cc4ccnc1c24)OCO3 [LIRIODENINE]
MIC (Pseudomonas aeruginosa): > 1000 µg/mL | MIC (Staphylococcus aureus): > 1000 µg/mL | MIC (Micrococcus luteus): 150 µg/mL (≈ 545 µM) | MIC (Candida albicans; ATCC 10231, 48 h): > 1000 µg/mL | MIC (Escherichia coli): > 1000 µg/mL | MIC (Enterococcus faecium): 150 µg/mL (≈ 545 µM) | MIC (Enterococcus hirae): 600 µg/mL (≈ 2180 µM) | MIC (Prescottella equi): 10 µg/mL (≈ 36.3 µM) | MIC (Salmonella enterica): > 1000 µg/mL | MIC (Bacillus subtilis): 500 µg/mL (≈ 1820 µM)

O=C(N[C@H](CO)[C@H](O)c1ccc([N+](=O)[O-])cc1)C(Cl)Cl [CHLORAMPHENICOL]
MIC (Pseudomonas aeruginosa): 850 µg/mL (≈ 2630 µM) | MIC (Staphylococcus aureus): 20 µg/mL (≈ 61.9 µM) | MIC (Micrococcus luteus): 50 µg/mL (≈ 155 µM) | MIC (Escherichia coli): 40 µg/mL (≈ 124 µM) | MIC (Enterococcus faecium): 70 µg/mL (≈ 217 µM) | MIC (Enterococcus hirae): 120 µg/mL (≈ 371 µM) | MIC (Prescottella equi): 40 µg/mL (≈ 124 µM) | MIC (Salmonella enterica): 60 µg/mL (≈ 186 µM) | MIC [1]: 40 µg/mL (≈ 124 µM) | MIC (Bacillus subtilis): 20 µg/mL (≈ 61.9 µM)

NYSTATIN
MIC (Candida albicans): 50 µg/mL
